ADAM10 inh = human ADAM10 inhibitors, primary screen, biochemical, QFRET, HTS; Disintegrin and metalloproteinase domain-containing protein 10 (Homo sapiens), O14672; recombinant ADAM10, EDANS/DABCYL FRET peptide cleavage, 3 h; inhibition, % at 7 µM; 0.62% of 370,000 active; AID 720582, 2013;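 active = inhibition above a per-campaign cutoff equal to the mean of compounds falling between control-based bounds plus 3 SD, cut at about 20% in these data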;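 note: 0% = DMSO wells while the 100% control is not disclosed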
JMJD2C inh = inhibitors of GASC-1 histone demethylase, primary screen, biochemical, fluorescence, DELFIA europium; Lysine-specific demethylase 4C (Homo sapiens), Q9H3R0; GST-JMJD2C(1-420) H3K9me3 demethylation; inhibition, % at 2.35 µM; 0.069% of 330,000 active;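 active = more than half of a compound's replicate wells show inhibition beyond 50%, single wells judged on their own value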;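 note: signal counts dimethyl H3K9 product captured on neutravidin plate; 0% = median of DMSO wells and 100% = 0.3 times that DMSO median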
ADAM17 inh = ADAM17 inhibitors, primary screen, biochemical, QFRET | recombinant ADAM17, EDANS/DABCYL FRET peptide cleavage | inhibition, % at 6.95 µM | 0.83% of 370,000 active;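 active = inhibition above the mean of compounds lying between control limits plus 3 SD, set per campaign, cut at about 8.5% in these data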;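 note: 0% = DMSO-only wells as the low control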
Target sequence (P78536 215-824 limits assumed): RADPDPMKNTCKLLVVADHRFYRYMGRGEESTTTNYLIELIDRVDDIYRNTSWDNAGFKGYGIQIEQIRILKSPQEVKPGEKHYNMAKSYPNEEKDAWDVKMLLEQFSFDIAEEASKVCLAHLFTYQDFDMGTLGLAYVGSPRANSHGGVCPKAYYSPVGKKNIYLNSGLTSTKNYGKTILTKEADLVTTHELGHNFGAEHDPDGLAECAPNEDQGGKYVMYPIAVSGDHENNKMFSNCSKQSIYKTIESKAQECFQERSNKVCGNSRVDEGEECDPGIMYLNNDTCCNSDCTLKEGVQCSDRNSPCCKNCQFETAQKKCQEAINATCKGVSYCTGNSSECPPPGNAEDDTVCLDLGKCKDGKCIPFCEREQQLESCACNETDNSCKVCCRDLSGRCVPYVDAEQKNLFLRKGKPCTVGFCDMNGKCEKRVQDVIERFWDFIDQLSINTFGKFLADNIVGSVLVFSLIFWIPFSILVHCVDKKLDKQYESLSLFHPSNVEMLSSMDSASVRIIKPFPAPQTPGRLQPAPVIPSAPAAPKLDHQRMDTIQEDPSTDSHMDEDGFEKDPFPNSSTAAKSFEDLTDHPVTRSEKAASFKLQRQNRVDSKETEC
NR2E3 ag-1 = NR2E3 agonists in two-hybrid cells, primary screen, cell-based, luminescence, CHO-S, Gal4-NCOR/VP16-NR2E3; inhibition of corepressor binding, % at 3.98 µM; luciferase; Photoreceptor-specific nuclear receptor (Homo sapiens), Q9Y5X4; 0.35% of 360,000 active;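 active = inhibition above the mean of all tested compounds plus 3 SD, cut at about 70% in these data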;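 note: 0% = DMSO with NR2E3 transfected cells and 100% = cells lacking NR2E3 construct; higher means lower luciferase signal from less NR2E3 corepressor binding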
NR2E3 ag-2 = inhibitors of NR2E3-RetCOR corepressor binding, primary screen, NR2E3 agonist project, biochemical, TR-FRET, GST-NR2E3, biotin-RetCOR. AID 2300, 2010. Photoreceptor-specific nuclear receptor (Homo sapiens), Q9Y5X4. inhibition of corepressor binding, % at 4.78 µM. 1536-well. 0.12% of 320,000 active;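 active = percent inhibition above the cutoff of mean plus 3 SD of all tested compounds, set per screening campaign, cut at about 20% in these data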;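 note: 0% = DMSO wells and 100% = biotin wells as full block of FRET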
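Assay system: NR2E3–RetCOR corepressor complex. Quantity: 1.35 nM GST-NR2E3. Buffer or medium: pH 7.5 Tris-based buffer. Reagent: biotinylated RetCOR corepressor at 7 nM final. Schedule: 5 h at 4 °C. Detection: TR-FRET, emission read at 617 and 671 nm. Replicates: one well per compound, singlicate testing.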
proKLK7 act = proKLK7 zymogen activators, primary screen, biochemical, fluorescence intensity. Kallikrein-7 (Homo sapiens), P49862. purified proKLK7, EDANS-DABCYL substrate fluorescence; 100% is mature enzyme control, 0% vehicle. activation, % at 7 µM. 0.9% of 370,000 active;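 active = activation above the mean of all tested compounds plus 3 SD, computed per campaign excluding outliers beyond control limits, cut at about 13% in these data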
ADAM10 confirm = human ADAM10 inhibitors, confirmation, biochemical, QFRET, triplicate. inhibition, % at 6.95 µM. shares compounds with ADAM10 inh. 1% of 2,100 active. ADAM10 QFRET peptide cleavage, EDANS fluorescence;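 active = inhibition above about 20% chosen separately for each screening run, limit read from the data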;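 note: 0% = DMSO wells and 100% = marimastat wells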
ADAM17 ctr = ADAM17 inhibitors, counter-screen for ADAM10 exosite inhibitor project, biochemical, QFRET, high throughput | shares compounds with ADAM10 inh | ADAM17 QFRET peptide cleavage, EDANS fluorescence | inhibition, % at 6.95 µM | 0.5% of 2,100 active | AID 743214, 2013;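 active = mean triplicate inhibition above the solvent-only control wells' mean plus 3 SD, cut at about 12% in these data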;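 note: 0% = DMSO wells and 100% = marimastat wells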
Numbers without * were called inactive; i = inactive; · = not tested or not shown. Hits are enriched below; roughly 2.5% of the tested compounds scored in any of these assays.

SMILES	ADAM10 inh	JMJD2C inh	ADAM17 inh	NR2E3 ag-1	NR2E3 ag-2	proKLK7 act	ADAM10 confirm	ADAM17 ctr
O=C(NNc1ccccc1)C(=O)NNS(=O)(=O)c1ccc(CCCl)cc1	35*	-1	11*	39	0	0	13	1
CCC12C(=Nc3c(Cl)cccc31)C[C@@H]1CCN3C(=O)CCC[C@H]2[C@H]13 (stereo partly drawn)	-9	·	-6	-10	·	1	·	·
CCOC(=O)c1ccc(NC(=O)c2ccc(NS(C)(=O)=O)cc2)cc1	21*	-12	3	-14	2	0	0	0
COC(=O)C1=C(C)NC(C)=C(C(=O)OCC2CCCO2)C1c1ccc(Cl)c([N+](=O)[O-])c1 (stereo not drawn)	26*	3	4	-8	0	0	2	1
NC(=O)c1nsc(C(=O)N(c2ccccc2)C(C(=O)NC2CCCC2)c2ccncc2)c1N (stereo not drawn)	-49	-4	-18	-29	2	0	·	·
O=S1(=O)c2ccc(N3CC[C@@H](O)C3)cc2O[C@@H]2CCN1C2	-12	·	-5	·	·	0	·	·
COc1ccc(Cl)cc1S(=O)(=O)N1CCN(c2ccc(F)cc2)CC1	7	10	0	5	1	1	·	·
C[C@@H]1CN([C@H](C)CO)C(=O)CCCn2nncc2CO[C@H]1CN(C)Cc1ccc(O)cc1	3	·	0	-16	·	0	·	·
CO[C@H]([C@H](C)/C=C/N(C)C=O)[C@@H](C)C(O)CC[C@H](C)[C@H](O)[C@H](C)[C@H]1OC(=O)/C=C/C(C)=C/C[C@H](O)C[C@@H]2C=CC[C@@H](C[C@H](OC)[C@@]3(CO3)[C@@H](OC)C[C@@H](OC)[C@@H]1C)O2 (stereo partly drawn)	3	·	-5	·	·	·	·	·
COC(=O)c1cc(S(=O)(=O)N2CCN(C(=O)c3ccco3)CC2)cn1C	4	2	-2	-2	-1	-1	·	·
O=[N+]([O-])c1cccc(-c2nnc(-c3ccccc3F)o2)c1	10	3	1	-84	·	1	·	·
CCOC(=O)C(Cc1ccnc2ccccc12)=NO	20*	·	1	-18	·	0	-1	-1
NS(=O)(=O)c1ccc(CCNC(=O)c2cc(-c3cc(Cl)ccc3O)n[nH]2)cc1	23*	0	2	-12	-2	0	2	2
CN(Cc1ccccc1)S(=O)(=O)c1ccc(N2CCOCC2)nc1	-6	-3	-1	1	0	-1	·	·
O=C(Oc1cccc2c(O)cccc12)c1ccccc1	23*	-14	7	-31	-1	0	6	2
COc1ccc(OC)c(CNS(=O)(=O)c2c(C)nc3scc(C)n3c2=O)c1	-2	-10	1	-8	2	0	·	·
CCOc1ccc(-c2[nH]ncc2Oc2ccccc2OCC)c(O)c1	26*	-42	7	-26	1	0	8	2
Nc1[nH]c(C(=O)c2ccccc2)c(-c2ccc(Cl)cc2Cl)c1C(=O)c1cccs1	13	·	4	·	·	·	·	·
NC(=O)COC(=O)c1cc(Cl)cc(Cl)c1N	i	4	i	-18	6	-8	·	·
CC(=O)N(CC1CCCO1)c1nnc(-c2cnccn2)s1 (stereo not drawn)	-44	-12	-14	-3	0	2	·	·
COc1ccc(CC(=O)OCC(=O)Nc2ncc(Cl)c(C)c2Cl)cc1	-2	·	-4	20	·	1	·	·
CCOc1cc(CNn2cn[nH]c2=S)cc(Cl)c1OCc1ccccc1F	25*	10	12*	-9	-2	-1	0	0
COCCNC(=O)c1cc(OC)c(OC)cc1[N+](=O)[O-]	-7	-2	2	-9	0	0	·	·
C=C(C)COc1ccc(-c2[nH]ncc2Oc2ccc(OC)cc2)c(O)c1	21*	-26	7	5	-8	0	12	4
C=CCC[C@@H](Cc1ccc(F)cc1)C(=O)OC[C@H](Cc1c[nH]c2ccccc12)NC(=O)[C@H](CC=C)CC(=O)NCCO	22*	-3	8	-11	·	-1	6	1
SMILES	ADAM10 inh	JMJD2C inh	ADAM17 inh	NR2E3 ag-1	NR2E3 ag-2	proKLK7 act	ADAM10 confirm	ADAM17 ctr
CCn1cc(CCCC(=O)NCc2cccc(OC)c2)c2ccccc21	-5	3	0	13	·	0	·	·
O=C(NCc1ccc(OC(F)(F)F)cc1)c1cc(-c2ccccc2)nn1CC1CC(c2cccnc2)=NO1 (stereo not drawn)	20*	-11	6	22	-1	1	0	1
O=C(CSc1ncnc2ccccc12)Nc1ccc2c(c1)OCCO2	-1	-4	-5	-37	0	0	·	·
Cc1ccc(Cn2cc(CN3[C@H](c4ccccc4)COc4cc(Br)ccc4S3(=O)=O)nn2)cc1	21*	·	8	·	·	-1	6	2
CN1C(=O)c2cc(NC(=O)Nc3ccccc3F)ccc2OC[C@H]2O[C@@H](CC(=O)NCc3ccc(-c4ccccc4)cc3)CC[C@@H]21	30*	·	-8	·	·	0	22*	5
COc1ccc(S(=O)(=O)NC(C)C(=O)Nc2cccc(C(C)=O)c2)cc1 (stereo not drawn)	31*	7	6	-33	-1	0	0	1
Cc1ccccc1NC(=O)CCNS(=O)(=O)c1cccc2nsnc12	-1	2	1	-24	0	0	·	·
COC(=O)C(Cc1cnc(Cl)s1)(C(=O)OC)c1ccc(C(F)(F)F)cc1[N+](=O)[O-]	20*	·	5	-9	4	0	4	0
